Source: ChEMBL document CHEMBL1811845, “Modulation of GABAA-receptors by honokiol and derivatives: subtype selectivity and structure-activity relationship” (J Med Chem, 2011)

How the values were obtained:
Oocyte [1] = assay: Modulation of GABA alpha1beta2gamma2s receptor expressed in Xenopus laevis oocytes assessed as potentiation of GABA-induced chloride current at holding potential -70 mV at 10 uM by two-microelectrode voltage clamp technique in presence of 300 nM of Diazepam relative to GABA; type: cell-based
[2] = target: T1, Gamma-aminobutyric acid receptor subunit alpha-2/beta-2 (Homo sapiens, UniProt P47869+P47870); assay: Modulation of GABA Aalpha2beta2 receptor expressed in Xenopus laevis oocytes assessed as potentiation of GABA-induced chloride current at holding potential -70 mV by two-microelectrode voltage clamp technique; type: cell-based, Oocyte
T1 sequence (P47870 whole entry): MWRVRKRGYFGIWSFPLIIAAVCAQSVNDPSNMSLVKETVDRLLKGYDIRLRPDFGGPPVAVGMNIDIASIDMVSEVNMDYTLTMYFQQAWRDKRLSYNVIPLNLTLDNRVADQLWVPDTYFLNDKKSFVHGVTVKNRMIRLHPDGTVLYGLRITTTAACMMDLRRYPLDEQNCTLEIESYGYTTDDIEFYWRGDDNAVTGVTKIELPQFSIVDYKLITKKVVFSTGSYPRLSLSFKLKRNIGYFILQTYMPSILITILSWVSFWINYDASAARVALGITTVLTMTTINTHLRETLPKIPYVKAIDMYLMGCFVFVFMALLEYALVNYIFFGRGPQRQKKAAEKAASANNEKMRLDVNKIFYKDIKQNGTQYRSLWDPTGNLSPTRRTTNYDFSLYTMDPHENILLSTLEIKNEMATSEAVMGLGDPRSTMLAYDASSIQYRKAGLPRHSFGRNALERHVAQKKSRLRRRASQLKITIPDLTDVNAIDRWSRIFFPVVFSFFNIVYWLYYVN
T1 sequence (P47869 whole entry): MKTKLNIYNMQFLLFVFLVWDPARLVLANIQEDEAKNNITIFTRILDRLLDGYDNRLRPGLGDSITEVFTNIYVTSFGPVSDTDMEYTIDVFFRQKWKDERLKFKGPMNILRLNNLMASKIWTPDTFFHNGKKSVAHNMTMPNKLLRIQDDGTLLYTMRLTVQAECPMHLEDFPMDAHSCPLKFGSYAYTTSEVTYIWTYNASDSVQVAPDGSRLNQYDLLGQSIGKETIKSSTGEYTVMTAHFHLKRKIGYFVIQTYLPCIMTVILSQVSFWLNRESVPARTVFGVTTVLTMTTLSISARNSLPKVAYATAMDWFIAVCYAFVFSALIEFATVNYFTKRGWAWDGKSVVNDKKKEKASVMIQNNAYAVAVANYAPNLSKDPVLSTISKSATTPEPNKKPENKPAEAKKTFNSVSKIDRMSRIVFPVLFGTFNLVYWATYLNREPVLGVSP
Outline: (§1)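 Stage V–VI Xenopus oocytes, defolliculated with 2 mg/mL collagenase, injected with α(1, 2, 3 or 5) and β2 cRNAs mixed 1:1, then kept at 18 °C in ND96 (pH 7.4). Enhancement = I(GABA+compound)/IGABA − 1. Curves were Hill-fitted for EC50. Bath DMSO was at most 0.3%, matched in controls.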

[3] = target: Gamma-aminobutyric acid receptor subunit alpha-1/ beta-1 (Homo sapiens) (UniProt P14867+P18505); assay: Modulation of GABA Aalpha1beta1 receptor expressed in Xenopus laevis oocytes assessed as potentiation of GABA-induced chloride current at holding potential -70 mV by two-microelectrode voltage clamp technique relative to GABA; type: cell-based; conditions: Oocyte
Outline: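 Stage V–VI female Xenopus oocytes were defolliculated with collagenase and injected with α1 and β1 cRNA at a 3:1 ratio. Oocytes were held at 18 °C in ND96, pH 7.4. Enhancement was (I(GABA+compound)/IGABA)−1, and EC50 and nH came from Hill fits. DMSO was ≤0.3% and matched in controls.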

[4] = target: Gamma-aminobutyric acid receptor subunit alpha-5/beta-2 (Homo sapiens) (UniProt P47870+P31644); assay: Modulation of GABA Aalpha5beta2 receptor expressed in Xenopus laevis oocytes assessed as potentiation of GABA-induced chloride current at holding potential -70 mV by two-microelectrode voltage clamp technique relative to GABA; type: cell-based; conditions: Oocyte
Outline: (§2)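 Oocytes were injected with α1, α2, α3 or α5 plus β2 cRNA at a 1:1 ratio and stored at 18 °C in ND96, pH 7.4. Enhancement was (I(GABA+compound)/IGABA)−1, and concentration-response data were Hill-fitted for EC50 and nH. Matched DMSO was ≤0.3%.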

Oocyte [5] = assay: Modulation of GABA alpha1beta2gamma2s receptor expressed in Xenopus laevis oocytes assessed as potentiation of GABA-induced chloride current at holding potential -70 mV at 10 uM by two-microelectrode voltage clamp technique relative to GABA; type: cell-based
[6] = target: Gamma-aminobutyric acid receptor subunit alpha-2/beta-2 (Homo sapiens) (UniProt P47870+P47869); assay: Modulation of GABA Aalpha2beta2 receptor expressed in Xenopus laevis oocytes assessed as potentiation of GABA-induced chloride current at holding potential -70 mV by two-microelectrode voltage clamp technique relative to GABA; type: cell-based; conditions: Oocyte; outline: as §2
[7] = target: T2, GABA-A receptor; GABA-A site (alpha1/beta2 interface) (Homo sapiens, UniProt P14867+P47870); assay: Modulation of GABA Aalpha1beta2 receptor expressed in Xenopus laevis oocytes assessed as potentiation of GABA-induced chloride current at holding potential -70 mV by two-microelectrode voltage clamp technique; type: cell-based, Oocyte; outline: as §1
T2 sequence (P14867 whole entry): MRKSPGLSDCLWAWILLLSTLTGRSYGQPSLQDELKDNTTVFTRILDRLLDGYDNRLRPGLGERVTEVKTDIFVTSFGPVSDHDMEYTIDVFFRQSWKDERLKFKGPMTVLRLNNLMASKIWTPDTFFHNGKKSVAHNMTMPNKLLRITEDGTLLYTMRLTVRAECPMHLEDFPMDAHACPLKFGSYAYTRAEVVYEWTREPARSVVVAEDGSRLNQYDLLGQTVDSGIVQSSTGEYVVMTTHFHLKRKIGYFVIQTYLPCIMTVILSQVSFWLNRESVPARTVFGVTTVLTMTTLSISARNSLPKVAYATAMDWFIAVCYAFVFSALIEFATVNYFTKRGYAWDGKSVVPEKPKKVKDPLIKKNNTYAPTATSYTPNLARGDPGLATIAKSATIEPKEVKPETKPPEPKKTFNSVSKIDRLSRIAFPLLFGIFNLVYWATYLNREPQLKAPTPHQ
T2 sequence (P47870 whole entry): T1 sequence (P47870 whole entry)

C=CCc1ccc(O)c(-c2ccc(O)c(CC=C)c2)c1 [HONOKIOL]
Activity (Oocyte [1]): 244%
EC50 [2]: 46.4 µM
Smax [3]: 260%
Smax [4]: 347%
Activity (Oocyte [5]): 101%
Smax [6]: 1130%
EC50 [7]: 39.3 µM
